Most compounds without a hit are left out; they make up all but 4.9% or so of the library.
WT yeast gro inh: growth inhibition of WT yeast, mitochondrial fusion screen. mitochondrial fusion phenotypic screen, WT strain. AID 1362. 190,000 compounds, 2.1% hits. inhibition, % at 10 µM; in the data active means inhibition above about 58%; tested in S. cerevisiae
NPY-Y1 antag: NPY-Y1 (human) receptor antagonism. HEK293-CNG Y1 cells, membrane potential fluorescence; NPY at EC95, then isoproterenol. 200,000 compounds, 1% hits. P25929. inhibition, % at 3.6 µM;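 active means inhibition above the campaign mean inhibition of all tested compounds plus 3 SD, cut at about 20% in these data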;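 further: 0% = DMSO wells given NPY plus isoproterenol and 100% = isoproterenol alone without NPY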
Target sequence (P25929 whole entry, looked up): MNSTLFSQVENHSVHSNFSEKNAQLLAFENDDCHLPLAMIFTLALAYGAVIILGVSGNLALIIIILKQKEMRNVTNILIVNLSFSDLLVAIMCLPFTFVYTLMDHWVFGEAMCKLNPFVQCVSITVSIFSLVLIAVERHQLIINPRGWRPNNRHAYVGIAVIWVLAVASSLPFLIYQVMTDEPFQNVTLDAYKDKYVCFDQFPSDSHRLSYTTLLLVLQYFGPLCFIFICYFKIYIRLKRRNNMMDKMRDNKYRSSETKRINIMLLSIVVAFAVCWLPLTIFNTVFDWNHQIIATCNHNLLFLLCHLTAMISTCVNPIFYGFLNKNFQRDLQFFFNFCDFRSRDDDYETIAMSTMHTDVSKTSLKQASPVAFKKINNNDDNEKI
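Material: HEK293 cells co-expressing NPY Y1 receptor and cyclic-nucleotide gated channel. Timing: compound incubation 1 h at room temperature, readout 45 min post-stimulation. Signal: fluorescence, membrane potential probe.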
NPY1 pot ag: potentiates or activates human NPY-Y1 receptor; AID 1304; 220,000 compounds, 0.37% hits; activation, % at 3.6 µM; P25929; NPY-Y1 expressing cells, potentiator/agonist activation; in the data active means activation above about 33%, passing the limit was not always enough;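 further: cells stimulated with NPY at EC10 then isoproterenol at EC100; 0% = low agonist plus stimulus and 100% = saturating agonist plus stimulus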
RAM inhibit: yeast RAM network inhibition. S. cerevisiae dse1pr::URA3 reporter, 5-FOA growth OD615, 2 d; analog-sensitive cbk1-as2 kinase mutant strain. AID 868. 190,000 compounds, 1.8% hits. inhibition, % at 50 µM;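 active means inhibition above a set limit, 3 SD over mean compound inhibition, cut at about 8.4% in these data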;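 further: 0% = DMSO-only wells with no growth and 100% = 10 µM 1-NA-PP1 full growth; inhibition rescues growth on 5-FOA so higher OD means more RAM inhibition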
NPY2 pot ag: potentiators or agonists of human neuropeptide Y receptor Y2; cells expressing NPY-Y2, potentiator/agonist read-out; activation, % at 3.6 µM; AID 1359; 220,000 compounds, 0.45% hits; P49146; in the data active means activation above about 27%;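 further: cells stimulated with NPY near EC25 plus isoproterenol at EC100; 0% = vehicle plus submaximal agonist and 100% = vehicle plus saturating agonist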
NPY-Y2 antag: NPY-Y2 (human) receptor antagonism | AID 793 | NPY-Y2 expressing cells, antagonist mode | 140,000 compounds, 0.99% hits | inhibition, % at 2.7 µM; in the data active means inhibition above about 17%;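 further: 0% = vehicle with agonist challenge and 100% = reference antagonist with challenge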
Numbers without * were called inactive; . = no result shown.

SMILES	WT yeast gro inh	NPY-Y1 antag	NPY1 pot ag	RAM inhibit	NPY2 pot ag	NPY-Y2 antag
CCN(CC)S(=O)(=O)c1ccc2oc(SCc3ccc(F)cc3)nc2c1	46	5	-13	10.0*	3	5
COCC(=O)N1CCN(c2ccc([N+](=O)[O-])cc2)CC1	1	-5	42*	1	19	4
Cc1ccc(NC(=S)N(Cc2ccco2)C(C)c2cccs2)c(Cl)c1 (configuration not stated)	66*	10	-12	6	0	.
COc1ccc(C(=O)NCc2ccccn2)cc1[N+](=O)[O-]	-11	0	2	1	18	.
Cc1c(NC2=C(Cl)C(=O)N(c3ccccc3Cl)C2=O)c(=O)n(-c2ccccc2)n1C	14	2	-1	4	8	4
COCCn1c(=S)[nH]c2cc(C(=O)N3CCc4ccccc43)ccc2c1=O	76*	-2	1	4	-3	3
O=C(c1cccnc1)C1CCCN(Cc2nc(Cc3ccccc3F)no2)C1 (configuration not stated)	-8	-1	-2	1	-5	.
O=C(Nc1cccc(C(=O)O)c1)/C(=C\c1ccccc1)NC(=O)c1cccc2ccccc12	-4	5	-10	3	-8	.
CC(C)(C)[C@@H]1C=C(C(=O)N2CCN(Cc3ccc4c(c3)OCO4)CC2)O[C@H](OCc2ccc(CO)cc2)C1	94*	2	-20	1	-3	.
CC(C)(C)c1ccc(C(=O)CC(=O)c2cc(Cl)ccc2O)cc1	65*	2	-21	10*	2	0
Cc1cc2ncn(/N=C/c3cccnc3)c2cc1C	61*	1	10	2	-12	-2
CCOc1ccc2nc(SCC(=O)N3CCCc4ccccc43)sc2c1	-4	10	-42	10.0*	-11	6
CC(C)C1Cc2c(sc3[nH]c(=S)n(Cc4ccccc4)c(=O)c23)CO1 (configuration not stated)	61*	-3	-21	6	-28	-2
CC12C(=O)N(c3ccccn3)C(=O)C1C1C=CC2C1 (configuration not stated)	-3	1	-9	0	-10	5
Cc1cc(C)cc(OCCCC(=O)O)c1	-11	1	-17	0	-8	3
NC(=O)Cc1cn(-c2ncc(C(F)(F)F)cc2Cl)c2ccccc12	0	5	-6	0	-2	1
CCc1cc2ccccc2nc1Cl	-15	6	11	3	15	.
COc1ccc(Br)cc1/C(C)=N/NC1=NCCN1	9	-1	6	1	10	9
CNC(=O)c1nn(-c2ccccc2)ccc1=O	9	0	-19	2	-18	-2
COc1cccc(C(CC(=O)NCC2CCCO2)NS(=O)(=O)c2ccc(C)cc2)c1OC (configuration not stated)	-16	7	-16	0	9	5
Cc1cc(=O)n2[nH]c(-c3ccc(Cl)cc3)cc2n1	7	-11	31	3	12	-7
CC1(c2ccccc2)CC(C)(C)N2C(=O)/C(=C3\SC(=S)NC3=O)c3cccc1c32 (configuration not stated)	61*	-4	-3	2	-4	0
CCOC(=O)c1c(C)oc2ccc(O)c(CN3CCCCC3)c12	8	27*	-32	0	-10	22*
CN1CCN(S(=O)(=O)c2cccc(C(=O)N(c3ccccn3)C3CCCCC3)c2)CC1	12	-3	16	1	-7	0
Cc1cc(=O)n(-c2ccc(C(=O)O)cc2)[nH]1	-12	6	0	0	-6	.
SMILES	WT yeast gro inh	NPY-Y1 antag	NPY1 pot ag	RAM inhibit	NPY2 pot ag	NPY-Y2 antag
O=C(O)c1ccccc1C(=O)N(Cc1ccccc1)Cc1ccccc1	3	-3	3	0	-3	2
Brc1ccc(CSc2ccc3nnc(-c4ccccn4)n3n2)cc1	7	14	-7	9.9*	-15	.
S=C(NCc1ccncc1)Nc1cccc(Cl)c1	-3	9	12	1	-2	4
CCN(C(=O)c1ccc2c(Cl)c3c(nc2c1)CCC3)c1ccc(C)c(C)c1	94*	8	-24	0	-10	5
CC(C)C(C(=O)Nc1ccc(N2CCOCC2)cc1)N1C(=O)c2ccccc2C1=O (configuration not stated)	8	-6	7	9.3*	8	-1
COc1ccc(-c2[nH]ncc2C2N=C(N)Nc3nc4ccccc4n32)cc1 (configuration not stated)	15	-2	9	1	-4	.
O=C(CCCOc1ccccc1)Nc1nncs1	-5	4	-3	0	4	-1
O=C(COC(=O)c1ccc2c(c1)C(=O)N(Cc1ccncc1)C2=O)Nc1ccccc1[N+](=O)[O-]	-1	-3	-8	2	4	1
CCOC(=O)C1=C(N)OC2=C(C(=O)CCC2)C1c1cccnc1 (configuration not stated)	-6	2	8	0	-9	4
CCOc1ccc(N2C(=O)CC(N(CCc3ccc(S(N)(=O)=O)cc3)C(C)=O)C2=O)cc1 (configuration not stated)	.	.	1	.	-33	.
COc1ccc(C)cc1S(=O)(=O)N1CCN(c2cccc(C(F)(F)F)c2)CC1	30	4	-3	11*	-8	1
CCOC(=O)c1c(-c2ccccc2)nc2cc(C)ccn12	27	-1	23	-1	-3	2
CCCN(CC(=O)Nc1cccc(Br)c1)CC(=O)Nc1ccc(F)c(F)c1F	69*	9	13	1	9	-1
COC(=O)c1ccc(COc2cccc3c2CCN(Cc2cccc(C)c2)C3=O)o1	-12	9	16	0	-3	10
CCOC(=O)Cn1c(CN2CCc3ccccc3C2)nc2c1c(=O)n(C)c(=O)n2C	17	13	5	2	3	4
CN=C(Nc1cc(Cl)ccc1Cl)SC1CC(=O)N(c2ccc(C(=O)OC)cc2)C1=O (configuration not stated)	69*	-1	14	4	-4	0
CCOC(=O)C1(P(=O)(c2ccc(Cl)cc2)c2ccc(Cl)cc2)CCC1	26	28*	-18	2	-45	27*
COc1cc(/C=N/NC(=O)c2ccoc2C)cc(OC)c1O	-7	1	8	2	-2	2
O=C(COC(=O)c1cccc(S(=O)(=O)N2CCc3ccccc32)c1)Nc1ncc(Cl)cc1Cl	12	2	-2	3	4	5
COc1ccc(S(=O)(=O)Nc2ccc(O)c(Sc3ncn[nH]3)c2)cc1	16	-1	-5	2	-15	0
CNC(=O)c1nn(-c2ccc(Cl)cc2)ccc1=O	98*	3	-16	-1	-3	0
CCOc1ccc(-c2[nH]ncc2Oc2ccccc2OCC)c(O)c1	65*	-2	23	4	16	-1
O=C(NCc1ccccc1Cl)C1CCN(C(=O)c2sccc2-n2cccc2)CC1	8	7	5	8.9*	-15	1

Source: PubChem (several laboratories)
